Test results from PubChem BioAssay.
Active and inactive are the calls of the source.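 The calls were made as follows, unless noted: active = inhibition at or above 50% at 10 µM; inactive = inhibition below 50%.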

How the values were obtained:
[1] = inhibitors of TNFa-induced NFkB p65 translocation, primary screen, imaging, HUVEC, MLSMR starter and 10KST1 sets (AID 438;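 active = inhibition above 20% together with a positive visual image hit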;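 also: compound added about 3h40 before a 20 min TNFalpha stimulation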;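 as to inhibition: signal is the nuclear over cytoplasmic p65 intensity ratio per well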); details: HUVEC TNFa-induced p65 nuclear translocation; cell count: measured here: nuclei count (cytotoxicity indicator), at 2.08 µM; inhibition: at 2 µM, stronger effect = higher value, 0% TNFa-plus-vehicle, 100% no-TNFa wells
[2] = inhibitors of mutant huntingtin aggregation, primary screen, imaging, exon1htt(103Q)mCFP cells, high-content imaging (AID 483;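 active = visual image review flags a hit and inhibition of aggregation exceeds 20%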;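 also: compound exposure lasted 3 days before fixation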;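 as to nuclei count: percent of the per-plate median nuclei count of sample wells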); details: exon1htt(103Q)mCFP cell line, aggregate imaging, at 2 µM; inhibition of aggregation: stronger effect = higher value; nuclei count: measured here: cell count, toxicity
[3] = inhibitors of E-selectin induction by TNFa, primary screen, imaging, HUVEC, immunofluorescence, MLSMR starter and 10KST1 sets (AID 487;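 active = visually confirmed hit in the image check and inhibition above 20%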;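 as to inhibition: signal is fraction of cell area covered by stained E-selectin grains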;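 as to nuclei count: 100% = median nuclei count of all wells on the same plate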); details: HUVEC TNFalpha-induced E-selectin immunofluorescence imaging, at 2 µM; inhibition: stronger effect = higher value; nuclei count: measured here: cell number, toxicity
[4] = target: Voltage-gated potassium channel subunit beta-2 (Rattus norvegicus) (UniProt P62483); test: KvBeta enzyme negative modulators, primary screen, biochemical, NADPH fluorescence (AID 622;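 active = fluorescence slope higher than the sample average by over 3 SD, cut at about -0.22 in these data, passing the limit was not always enough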;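 also: slope of raw intensity against log time taken from 70 to 1610 s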); details: recombinant KvBeta, 4-cyanobenzaldehyde reduction, at 10 µM, stronger effect = higher value
[5] = target: Voltage-gated potassium channel subunit beta-2 (Rattus norvegicus) (UniProt P62483); test: KvBeta positive modulators, primary screen, biochemical, NADPH fluorescence (AID 623;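 active = NADPH fluorescence slope more negative than the mean of all samples by about 3 SD, 99.7% confidence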;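 also: fluorescence intensity change per second fitted from 20 to 320 s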); details: Recombinant KvBeta, NADPH fluorescence decrease slope, 10 min; at 10 µM; stronger effect = lower value
[6] = target: Alpha-2C adrenergic receptor (Homo sapiens) (UniProt P18825); test: modulators of alpha2C/GIRK thallium flux, primary screen, cell-based, HEK293 alpha2C/GIRK1/2 (AID 624;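 active = fluorescence slope after compound addition differing from the mean of all screened samples at 99.7% confidence, in either direction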;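 also: slope of fluorescence ratio to pre-addition baseline per second over 15 to 24 s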); details: thallium flux BTC fluorescence, at 10 µM, actives lie on both sides
[7] = inhibitors of larval lipid processing in zebrafish, primary screen, whole organism, PED6 fluorescence, gall bladder and intestine (AID 686;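 active = a full or partial loss of lipid-probe fluorescence in the fish gall bladder, intestine or both, judged by eye; inactive = no fluorescence loss, or compound toxic to the fish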;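 also: larvae 5 to 7 days old with five fish per well; signal comes from phospholipase A2 cleavage of quenched PED6 carried via bile; overnight exposure to compound and PED6 before scoring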); details: Zebrafish larvae PED6 lipid processing, fluorescence scoring; screened at 20 µM (by protocol)
Method in brief: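 system = live zebrafish larvae aged 5-7 days, whole organism | probe or stimulus = ingested quenched lipid PED6 at 100 nM | doses = 20 µM single dose | timing = overnight exposure | detection = fluorescence microscopy with visual scoring of gall bladder and intestine | read-out = visual per-well fluorescence inhibition score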

[8] = inhibitors of Sendai virus-induced IRF3 signaling, primary screen, TLR/RLR signaling modifier project, cell-based, Sendai virus stimulus, luciferase, 10K MLSCN set (AID 602276); details: HEK293 RL24 IRF3 luciferase reporter, at 10 µM, stronger effect = higher value;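 also: firefly luciferase from ISG56 promoter only with Renilla not read in this screen; 0% = Sendai virus plus DMSO and 100% = medium plus DMSO without virus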
[9] = inhibitors of poly I:C-induced TLR3 signaling, primary screen, cell-based, poly I:C stimulus, luciferase, 10K MLSCN set (AID 602277;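 active = inhibition of the reporter signal at or above 50%; inactive = inhibition below 50%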); details: HEK293-TLR3 RL24 IRF3 luciferase reporter, at 10 µM, stronger effect = higher value

Chain of Voltage-gated potassium channel subunit beta-2 (Rattus norvegicus) (P62483 whole entry, looked up): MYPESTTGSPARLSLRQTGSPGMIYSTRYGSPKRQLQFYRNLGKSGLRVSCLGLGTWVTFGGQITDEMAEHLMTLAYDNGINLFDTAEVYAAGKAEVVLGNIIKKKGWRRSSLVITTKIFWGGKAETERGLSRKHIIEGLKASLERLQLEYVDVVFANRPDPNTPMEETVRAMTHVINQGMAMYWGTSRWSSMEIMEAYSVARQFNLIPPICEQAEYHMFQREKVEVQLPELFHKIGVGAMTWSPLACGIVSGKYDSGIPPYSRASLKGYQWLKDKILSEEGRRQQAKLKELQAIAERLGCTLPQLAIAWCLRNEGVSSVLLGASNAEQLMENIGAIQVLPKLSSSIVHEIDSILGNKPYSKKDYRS
Chain of Alpha-2C adrenergic receptor (Homo sapiens) (P18825 whole entry, looked up): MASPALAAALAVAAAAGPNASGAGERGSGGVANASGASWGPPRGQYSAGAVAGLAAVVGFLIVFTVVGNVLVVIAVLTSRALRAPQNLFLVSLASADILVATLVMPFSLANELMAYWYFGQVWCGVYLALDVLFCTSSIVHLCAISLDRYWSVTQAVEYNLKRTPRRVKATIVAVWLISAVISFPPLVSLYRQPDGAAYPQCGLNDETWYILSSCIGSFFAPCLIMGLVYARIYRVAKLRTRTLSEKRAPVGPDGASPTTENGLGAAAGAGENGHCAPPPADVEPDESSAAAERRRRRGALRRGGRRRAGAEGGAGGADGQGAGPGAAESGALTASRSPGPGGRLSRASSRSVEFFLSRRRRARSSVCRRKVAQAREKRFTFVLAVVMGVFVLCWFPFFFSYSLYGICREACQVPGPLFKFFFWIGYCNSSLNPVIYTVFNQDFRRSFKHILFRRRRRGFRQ

SMILES	cell count [1]	inhibition [1]	inhibition of aggregation [2]	nuclei count [2] [%]	inhibition [3]	nuclei count [3] [%]	fluorescence slope [4]	NADPH fluorescence slope [5]	slope [6]	outcome [7]	inhibition [8]	inhibition [9]
COc1ccc(Cl)cc1N1CCN(CCNC(=O)Nc2ccccc2C)CC1	353	0.6% (inactive)	-3.4% (inactive)	108	-3.8% (inactive)	111	-0.452 (inactive)	-1.3e-05 (inactive)	0.00435 (inactive)	inactive	21.9% (inactive)	8.13% (inactive)
CCCN1Cc2cccc(C(=O)NC3CCCC3)c2C1=O	653	0.7% (inactive)	14% (inactive)	95.2	-62.4% (inactive)	101	-0.349 (inactive)	-6.1e-05 (inactive)	0.0059 (inactive)	inactive	11.8% (inactive)	22.8% (inactive)
COC(=O)CN(Cc1ccco1)S(=O)(=O)c1ccccc1	554	-13.3% (inactive)	-8.4% (inactive)	111	-9.7% (inactive)	112	-0.351 (inactive)	-5.1e-05 (inactive)	0.00494 (inactive)	inactive	7.73% (inactive)	6.21% (inactive)
COc1ccc(CN(CC(=O)NCC2CCCO2)C(=O)CCC(=O)Nc2cc(C)on2)cc1 (configuration not stated)	242	7.6% (inactive)	7.1% (inactive)	89.3	13.1% (inactive)	104	-0.399 (inactive)	-1.6e-05 (inactive)	0.00463 (inactive)	inactive	-9.53% (inactive)	-6.1% (inactive)
Cc1ccc(C)c(CSc2nnc(CCN)o2)c1	431	-14.5% (inactive)	2.5% (inactive)	65.3	-41.1% (inactive)	103	-0.462 (inactive)	-9.3e-06 (inactive)	0.00535 (inactive)	inactive	6.22% (inactive)	10.2% (inactive)
O=C(O)c1ccc(S(=O)(=O)Cc2ccccc2)cc1	422	11.4% (inactive)	3% (inactive)	88.3	-81.2% (inactive)	113	-0.421 (inactive)	7.6e-07 (inactive)	0.00596 (inactive)	inactive	16.7% (inactive)	11.3% (inactive)
Cc1cc(C)nc(-n2nc(C)cc2NC(=O)c2ccc(Br)o2)n1	442	-7.3% (inactive)	18.7% (inactive)	90.1	21.7% (inactive)	105	-0.374 (inactive)	-5.8e-05 (inactive)	0.00507 (inactive)	inactive	-4.98% (inactive)	20.1% (inactive)
C#CCSc1nc(-c2cccs2)ccc1C#N	340	-1% (inactive)	-15% (inactive)	92.8	-85.2% (inactive)	112	-0.5 (inactive)	5.7e-06 (inactive)	0.00646 (inactive)	inactive	-10.7% (inactive)	5.18% (inactive)
CCn1c(SCC(=O)Nc2ccc3c(c2)OCO3)nnc1-c1cnccn1	542	-3.4% (inactive)	1.7% (inactive)	89.2	-72.2% (inactive)	118	-0.437 (inactive)	-5.6e-05 (inactive)	0.00469 (inactive)	inactive	15.5% (inactive)	16.7% (inactive)
O=C(c1cccc2c1C(=O)N(Cc1cccnc1)C2)N1CCN(c2ccccc2)CC1	941	9.3% (inactive)	-5.7% (inactive)	103	-104% (inactive)	135	-0.365 (inactive)	-6e-05 (inactive)	0.00499 (inactive)	inactive	13.7% (inactive)	9.9% (inactive)
Cc1ccc2[nH]c3c(=O)n(CCCN4CCN(C)CC4)cnc3c2c1	478	1% (inactive)	-13.7% (inactive)	105	-36.8% (inactive)	115	-0.38 (inactive)	-2.9e-05 (inactive)	0.0053 (inactive)	inactive	1.24% (inactive)	22.2% (inactive)
